This is an account of results in ChEMBL document CHEMBL3120138, “Glucocorticoid receptor modulators informed by crystallography lead to a new rationale for receptor selectivity, function, and implications for structure-based design” (J Med Chem, 2014).

Calls of active or inactive are those of the source. No cut-off for these calls is given here.

The test system of data set [1] is Rattus norvegicus. Briefly: Antiinflammatory activity in Lewis rat collagen-induced arthritis model assessed as reduction of paw diameter AUC at 3 to 30 mg/kg, po administered for 15 days measured during compound dosing. It counts as functional, organism-based. Summed up:
(§1)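 Female Lewis rats received collagen injected at the tail base, and disease developed over 14 d. Responding rats (groups of n = 10) were then dosed orally once daily for the next 15 d. Ankle/paw diameter was measured throughout the live phase and summarised as AUC. Hindpaw histology was scored blind from 0 (normal) to 5 (vehicle-level). Statistics used Student's t test vs vehicle, p < 0.01.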

Data set [2] can be described thus: AUC in Sprague-Dawley rat at 3 mg/kg, iv. It counts as ADME, organism-based. Also noted: dose 3 mg/kg, route intravenous. As to conditions: plasma. In short, it runs like this: (§2)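 Cannulated male Sprague-Dawley rats, fasted overnight, given a single 3 mpk dose at t = 0. The iv vehicle was 20% microemulsion/80% DI water and the po vehicle CMC/tween in DI water. Plasma was analysed for parent compound by LC/MS-MS, and exposure, half-life, Vd, clearance and bioavailability were calculated.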

Data set [3] can be described thus: Oral bioavailability in Sprague-Dawley rat at 3 mg/kg. It counts as ADME, organism-based. As to conditions: in vivo. In short, it runs like this: as §2
The test system of data set [4] is Rattus norvegicus. Kind of data set: Antiinflammatory activity in Lewis rat collagen-induced arthritis model assessed as reduction of pannus at 30 mg/kg, po administered for 15 days. It counts as functional, organism-based. The arrangement: dose 30 mg/kg. Summed up:
as §1

Data set [5] relates to Rattus norvegicus. Kind of data set: Antiinflammatory activity in Lewis rat collagen-induced arthritis model assessed as reduction of joint inflammation at 30 mg/kg, po administered for 15 days. It counts as functional, organism-based. The arrangement: dose 30 mg/kg. In short, it runs like this: as §1
Data set [6] concerns Rattus norvegicus. Kind of data set: Antiinflammatory activity in Lewis rat collagen-induced arthritis model assessed as reduction of cartilage damage at 30 mg/kg, po administered for 15 days. Also noted: dose 30 mg/kg. It counts as functional, organism-based. Summed up: as §1
The subject of data set [7] is Rattus norvegicus. Briefly: Antiinflammatory activity in Lewis rat collagen-induced arthritis model assessed as reduction of bone resorption at 30 mg/kg, po administered for 15 days. It counts as functional, organism-based. The arrangement: dose 30 mg/kg. Summed up: as §1

The term AUC denotes the area under the concentration-time curve, a measure of exposure. Higher therefore signals more exposure. Usually bioavailability stands for the share of a dose that reaches the circulation, judged against a reference dose that is usually intravenous.

`CC/C(=C1\c2ccccc2OCc2cccc(OC)c21)c1cccc(NS(C)(=O)=O)c1`: the outcome in the data set on Rattus norvegicus [1], with Rattus norvegicus [4], with Rattus norvegicus [5], in the data set on Rattus norvegicus [6] and in the data set on Rattus norvegicus [7] was Active. The molecule also yielded an AUC in data set [2] of 1490 ng·h/mL. For the same molecule, the bioavailability in data set [3] is 100%.
